High-throughput results as filed in PubChem BioAssay.
The list is not random: actives were taken first. Their share in the collection is about 2.3%.
TRPC4 act: activators of mouse TRPC4 channel. Q9QUQ5. 310,000 compounds, 0.49% hits. HEK293 TRPC4beta/mu-opioid, Fluo4 calcium fluorescence; hits give high values. B-score at 10 µM;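 active means B-score above 5 SD of library B-scores, and initial fluorescence ratio not above library mean plus 5 SD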;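 further: positive B-score marks a calcium rise read as TRPC4 activation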
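Incubation: 45 min room-temperature Fluo4 loading, 110 s read / System: HEK293 cells stably co-expressing mouse TRPC4beta and mu-opioid receptor / Signal: Fluo4 fluorescence, kinetic / Control set: buffer (low) and maximal DAMGO (high) / Measure: integrated baseline-normalised fluorescence ratio, converted to per-well B score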
TRPC6 inh: blocks the mouse TRPC6 cation channel; Q61143; B-score at 10 µM; 310,000 compounds, 1.1% hits; HEK293-TRPC6, membrane potential dye, ACh-evoked depolarization; hits give low values;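 active means B-score under library mean minus 3 SD, initial fluorescence not abnormally high, positive integrated signal ratio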;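 further: B-score derived from integrated fluorescence ratio over the kinetic read; more negative B-score means stronger inhibition of depolarization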
Target sequence (Q61143 whole entry, looked up): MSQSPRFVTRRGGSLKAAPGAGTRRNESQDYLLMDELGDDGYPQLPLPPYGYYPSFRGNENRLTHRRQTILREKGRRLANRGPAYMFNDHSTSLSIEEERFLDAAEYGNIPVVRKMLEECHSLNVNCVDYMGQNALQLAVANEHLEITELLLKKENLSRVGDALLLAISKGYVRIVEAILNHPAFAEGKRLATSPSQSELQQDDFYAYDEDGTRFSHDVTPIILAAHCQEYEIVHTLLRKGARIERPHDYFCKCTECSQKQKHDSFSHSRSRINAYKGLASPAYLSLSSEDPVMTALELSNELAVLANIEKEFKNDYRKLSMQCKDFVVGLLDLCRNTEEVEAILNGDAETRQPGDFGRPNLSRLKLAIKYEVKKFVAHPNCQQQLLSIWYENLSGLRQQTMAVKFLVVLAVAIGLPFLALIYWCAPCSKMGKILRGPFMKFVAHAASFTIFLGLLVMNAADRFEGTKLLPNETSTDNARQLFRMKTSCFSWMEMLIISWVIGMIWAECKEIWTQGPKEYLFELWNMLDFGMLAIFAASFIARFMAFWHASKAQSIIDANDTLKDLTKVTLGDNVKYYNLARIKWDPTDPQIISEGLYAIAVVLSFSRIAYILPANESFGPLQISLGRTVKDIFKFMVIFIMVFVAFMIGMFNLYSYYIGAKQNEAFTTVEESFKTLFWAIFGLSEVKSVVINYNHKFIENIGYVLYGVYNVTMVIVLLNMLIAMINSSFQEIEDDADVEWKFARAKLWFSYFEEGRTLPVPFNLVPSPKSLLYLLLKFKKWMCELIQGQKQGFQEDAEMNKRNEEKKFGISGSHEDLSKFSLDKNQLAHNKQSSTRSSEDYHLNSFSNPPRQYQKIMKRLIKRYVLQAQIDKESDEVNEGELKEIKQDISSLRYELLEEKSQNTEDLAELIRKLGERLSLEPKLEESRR
TRPC4 potent: TRPC4 (mouse) allosteric potentiation; AID 2227; Q9QUQ5; B-score at 10 µM; HEK293 TRPC4beta/mu-opioid, DAMGO EC20, Fluo-4 Ca2+ flux; hits give high values; 310,000 compounds, 0.42% hits;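 active means B-score of calcium response area above 5 SD of library B-scores, with initial fluorescence ratio within 5 SD of library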
TRPC6 activator: activates the mouse TRPC6 cation channel. Q61143. HEK293-TRPC6 membrane potential dye fluorescence; hits give high values. B-score at 10 µM. 310,000 compounds, 0.13% hits. AID 2550;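 active means B-score of the integrated fluorescence ratio above library mean plus 3 SD, and starting fluorescence ratio within library mean plus 5 SD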;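 further: higher score means more depolarization so channel activation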
TRPC4 block: inhibitors of mouse TRPC4 channel; AID 2247; Q9QUQ5; 300,000 compounds, 0.39% hits; HEK293 TRPC4beta/mu-opioid, DAMGO-evoked Fluo4 calcium flux; hits give low values; B-score at 10 µM;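 active means B-score over 3 SD under the library average, no early fluorescence shift, positive overall ratio signal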
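Assay system: TRPC4beta/mu-opioid receptor HEK293 cell line; compound dosing: single concentration per test compound; detection: Fluo4 Ca2+ flux fluorescence; evaluation: per-well B score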
TRPC4 spec 2: mouse TRPC4 off-target activity of TRPC6 inhibitors, second screen; shares compounds with TRPC6 inh; HEK293 TRPC4/MOR, membrane potential dye fluorescence; channel activated by saturating DAMGO dose; inhibition, % at 10 µM; 920 compounds, 42% hits; AID 2776;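 active means compounds whose fluorescence signal differed from control wells by over 3 SD, either direction, in both duplicate plates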
TRPC4 spec: selectivity of TRPC6 inhibitors: effect on mouse TRPC4; activity change, negative = inhibition, % at 10 µM; HEK293 TRPC4/mu-opioid, membrane potential fluorescence; shares compounds with TRPC6 inh; 920 compounds, 61% hits;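 active means rise or fall in signal beyond 3 SD of buffer-only wells in both replicate plates, either sign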;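 further: integrated kinetic ratio of fluorescence range over baseline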
HEK293 MPD ctr 2-1: parental HEK293 nonspecific activity of TRPC6 inhibitors, second screen. shares compounds with TRPC6 inh. parental HEK293 membrane potential dye fluorescence; maximal acetylcholine challenge after compound addition. signal change vs control, % at 10 µM. 920 compounds, 31% hits. AID 2779;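 active means membrane potential signal moving either way by over 3 SD of the maximum-effect control, in both duplicate plates, meaning non-specific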
HEK293 MPD ctr-1: counter-screen for TRPC6 inhibitors: effect in parental HEK293 cells. parental HEK293 membrane potential dye fluorescence. 920 compounds, 60% hits. AID 2780. membrane potential signal change, % at 10 µM. shares compounds with TRPC6 inh;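 active means membrane potential signal shifting up or down by more than 3 SD of buffer-only wells, on both duplicate plates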
HEK293 MPD ctr-2: parental HEK293 nonspecific activity of TRPC6 modulators; shares compounds with TRPC6 inh; membrane potential dye fluorescence; membrane potential signal change, % at 10 µM; 2,400 compounds, 51% hits; AID 488924;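 active means membrane potential signal moves up or down beyond 5 SD from buffer-only wells, on both duplicate plates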
HEK293 MPD ctr 2-2: parental HEK293 nonspecific activity of TRPC6 modulators, second screen | shares compounds with TRPC6 inh | membrane potential dye fluorescence; after compound, maximal acetylcholine stimulation | inhibition, % at 10 µM | 2,400 compounds, 14% hits | AID 488926;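 active means membrane potential signal drops by more than 5 SD from the mean control signal, in both duplicate plates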
TRPC4 ctr mod: selectivity of TRPC6 modulators against mouse TRPC4. percent change from control (negative = decrease, positive = increase), % at 10 µM. HEK293 TRPC4/mu-opioid, membrane potential fluorescence. AID 488927. 2,400 compounds, 69% hits. shares compounds with TRPC6 inh;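 active means membrane potential signal moved up or down beyond 5 SD of buffer control wells, in both duplicate plates, actives on both sides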
TRPC4/MOR inh 2: mouse TRPC4 off-target activity of TRPC6 modulators, second screen | HEK293 TRPC4/mu-opioid, membrane potential dye fluorescence; stimulated with maximal-effect DAMGO | 2,400 compounds, 55% hits | inhibition, % at 10 µM | AID 488928 | shares compounds with TRPC6 inh;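 active means drop in membrane potential signal beyond 5 SD of the control wells in both duplicate plates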;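 further: TRPC4 counter screen for TRPC6 hits run under conditions tuned for TRPC6 not TRPC4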
TRPC6 inh conf: mouse TRPC6 inhibitor confirmation. HEK293-TRPC6, membrane potential dye, ACh-evoked depolarization. inhibition, % at 10 µM. shares compounds with TRPC6 inh. 3,300 compounds, 43% hits;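 active means fluorescence ratio falls more than 5 SD below the full-stimulation control mean, in both duplicate runs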;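 further: integrated fluorescence ratio of peak minus minimum over baseline after agonist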
TRPC6 act conf: confirmation of mouse TRPC6 activators; shares compounds with TRPC6 inh; HEK293-TRPC6 membrane potential dye fluorescence, FDSS; activation, % at 10 µM; 2,800 compounds, 11% hits; AID 488961;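 active means ratio signal rise beyond 5 SD above unstimulated control wells' mean, seen in both duplicate runs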
A number is an active result; i = inactive; nt = no result given.

SMILES	TRPC4 act	TRPC6 inh	TRPC4 potent	TRPC6 activator	TRPC4 block	HEK293 MPD ctr-2	HEK293 MPD ctr 2-2	TRPC4 ctr mod	TRPC4/MOR inh 2	TRPC6 inh conf	TRPC6 act conf	others
CSc1nc(-c2ccc(Cl)cc2Cl)[nH]c(=O)c1C#N	i	i	i	13.5	i	i	i	12.0%	i	i	i
CCCSc1nc(N)c2c3c(sc2n1)CN(C)CC3	i	-7.1	i	i	i	-112%	i	-26%	i	i	i
CC1CCCCN1CCn1c(=S)[nH]c2cc3c(cc2c1=O)OCO3 (stereo not given)	i	i	i	i	i	nt	nt	nt	nt	nt	nt
COCCSc1nc(N)c2c3c(sc2n1)CN(C)CC3	i	-9.4	i	i	i	-148%	i	-29%	30%	i	i
Cc1oc(-c2ccc(Cl)cc2)nc1CN1CCC(C(=O)N2CCc3ccccc3C2)CC1	i	i	15	14	i	202%	i	32%	62%	i	80%
CC(C)(C)c1ccc(CN2C(=O)CSC2=O)cc1	i	-5.2	i	i	i	i	i	i	i	i	i
O=C(Nc1ccccc1N1CCCC1)c1cc2ccccc2o1	i	i	i	i	i	nt	nt	nt	nt	nt	nt
O=C(OCCN1CCCCC1)c1ccccc1Br	i	i	i	i	i	nt	nt	nt	nt	nt	nt
COc1ccc(C)cc1NC(=O)C1CCN(S(=O)(=O)c2cccs2)CC1	i	i	i	i	i	nt	nt	nt	nt	nt	nt
Cn1c(=NC(=O)CS(=O)(=O)c2ccccc2)sc2cc([N+](=O)[O-])ccc21	i	i	i	i	i	nt	nt	nt	nt	nt	nt
Cc1cc(NC(=O)CNCC(c2ccccc2)N(C)C)c([N+](=O)[O-])cc1C (stereo not given)	i	-9.4	i	i	i	nt	nt	nt	nt	i	i	TRPC4 spec 2=64%;TRPC4 spec=-12%;HEK293 MPD ctr 2-1=i;HEK293 MPD ctr-1=-151%
O=[N+]([O-])c1cc(C(F)(F)F)ccc1N1CCN(S(=O)(=O)c2ccc3c(c2)CCCC3)CC1	i	i	i	i	i	nt	nt	nt	nt	nt	nt
Cc1ccc(S(=O)(=O)N2CCN(C(=O)c3ccccc3)CC2)cc1	i	-12.4	i	14.7	i	i	i	i	i	66.0%	98.0%
CSc1ccc(C2Nc3cccc4cccc(c34)N2)cc1	i	-6.97	i	i	i	nt	nt	nt	nt	i	i	TRPC4 spec 2=i;TRPC4 spec=-10.8%;HEK293 MPD ctr 2-1=i;HEK293 MPD ctr-1=-138.5%
O=C(C[n+]1cccc(CNC(=O)c2ccc(OC(F)F)cc2)c1)Nc1ccccc1Cl	i	i	i	i	i	nt	nt	nt	nt	nt	nt
O=C(N/N=C/c1cn(-c2cccs2)nc1-c1ccccc1)c1ccccc1O	i	i	i	i	i	nt	nt	nt	nt	nt	nt
COc1ccc(-c2cn3nc(SCC(=O)NCC4CCCO4)ccc3n2)cc1 (stereo not given)	i	i	i	i	i	nt	nt	nt	nt	nt	nt
Cc1cnc(C(=O)OCC(=O)c2ccc[nH]2)cn1	i	i	i	i	i	nt	nt	nt	nt	nt	nt
C/C(=N/OC(=O)c1c(-c2c(Cl)cccc2Cl)noc1C)c1cnccn1	i	-8.1	i	i	i	nt	nt	nt	nt	68.9%	i	TRPC4 spec 2=i;TRPC4 spec=i;HEK293 MPD ctr 2-1=27.0%;HEK293 MPD ctr-1=i
COCCNC(=O)c1ccc2c(c1)C(=O)c1ccccc1-2	i	i	i	i	i	nt	nt	nt	nt	nt	nt
O=C(c1ccc(OC2CCN(CCCc3ccccc3)CC2)cc1)N1CCCC1	i	i	i	i	i	nt	nt	nt	nt	nt	nt
COc1cc2nc(Nc3cccc(F)c3)nc(N)c2cc1OC	i	-6.5	i	i	i	i	i	i	47%	52%	i
CN(C)CCOC1c2ccccc2CSc2ccccc21 (stereo not given)	i	-7.8	i	i	i	nt	nt	nt	nt	53%	nt	TRPC4 spec 2=i;TRPC4 spec=5.7%;HEK293 MPD ctr 2-1=40%;HEK293 MPD ctr-1=6.8%
N=c1c(C(=O)NCc2ccco2)cc2c(=O)n3ccccc3nc2n1CCc1ccccc1	i	-5.8	i	i	i	-80%	i	-30%	52%	46%	i
N#C/C(=C\c1c(N2CCN(c3ccccc3)CC2)nc2ccccn2c1=O)S(=O)(=O)c1ccccc1	i	i	i	i	i	nt	nt	nt	nt	nt	nt
SMILES	TRPC4 act	TRPC6 inh	TRPC4 potent	TRPC6 activator	TRPC4 block	HEK293 MPD ctr-2	HEK293 MPD ctr 2-2	TRPC4 ctr mod	TRPC4/MOR inh 2	TRPC6 inh conf	TRPC6 act conf	others
CCn1cc(S(=O)(=O)Nc2cc(C)ccc2F)cn1	i	i	i	i	i	nt	nt	nt	nt	nt	nt
CN(Cc1ccccc1)S(=O)(=O)c1ccc(N2CCOCC2)nc1	i	i	i	i	i	nt	nt	nt	nt	nt	nt
CCOC(=O)C1=C(c2ccccc2)N(C)C(=O)NC1c1ccc(O)c(OC)c1 (stereo not given)	i	-9.18	i	i	i	nt	nt	nt	nt	i	i	TRPC4 spec 2=i;TRPC4 spec=0.0%;HEK293 MPD ctr 2-1=i;HEK293 MPD ctr-1=0.0%
CN(C)CCCN(C(=O)c1ccco1)c1nc2ccc(Br)cc2s1	i	-8.1	i	i	i	-120%	i	-34%	71%	i	i
C=CC[n+]1c(/C=C/c2ccc(OC(C)=O)c(OC)c2)ccc2ccccc21	i	-7.99	i	i	i	-301.0%	89.5%	-57.0%	65.0%	64.5%	i
CC[N+](C)(CC)CC(=O)OCC1C(C)C=C(C)CC1C (stereo not given)	i	-8.4	i	i	i	nt	nt	nt	nt	i	i	TRPC4 spec 2=i;TRPC4 spec=i;HEK293 MPD ctr 2-1=i;HEK293 MPD ctr-1=i
C=CCn1cccc(C(=O)Nc2cc(OC)ccc2OC)c1=O	i	i	i	i	i	nt	nt	nt	nt	nt	nt
COc1nc(Nc2cccc(F)c2)nc(OC)n1	i	i	i	i	i	nt	nt	nt	nt	nt	nt
